Sampled rows, rich in hits. Any-hit rate of the full collection: about 4.5%.
OX1R antag-1: blocks the human orexin 1 receptor | O43613 | CHO/OX1R cells, Fluo-8 calcium fluorescence, orexin A | inhibition, % at 5 µM | 0.43% of 330,000 active | AID 434989;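 active = inhibition above its plate's threshold, mean inhibition of all tested compounds on the plate plus 3 SD, cut at about 37% in these data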;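 also: 0% = orexin A challenge wells and 100% = SB-334867-A antagonist wells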
TAAR1 antagonist: antagonists of human TAAR1 | Q96RJ0 | CHO RD-HGA16 TAAR1, Fluo-8 calcium fluorescence, antagonist | inhibition, % at 3 µM | 1.5% of 360,000 active | AID 624466;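 active = inhibition above a per-plate cutoff, the mean inhibition of test compounds on that plate plus 3 SD, cut at about 49% in these data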;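 also: 0% = DMSO plus EC80 beta-PEA response and 100% = DMSO alone without agonist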
Target sequence (Q96RJ0 whole entry, looked up): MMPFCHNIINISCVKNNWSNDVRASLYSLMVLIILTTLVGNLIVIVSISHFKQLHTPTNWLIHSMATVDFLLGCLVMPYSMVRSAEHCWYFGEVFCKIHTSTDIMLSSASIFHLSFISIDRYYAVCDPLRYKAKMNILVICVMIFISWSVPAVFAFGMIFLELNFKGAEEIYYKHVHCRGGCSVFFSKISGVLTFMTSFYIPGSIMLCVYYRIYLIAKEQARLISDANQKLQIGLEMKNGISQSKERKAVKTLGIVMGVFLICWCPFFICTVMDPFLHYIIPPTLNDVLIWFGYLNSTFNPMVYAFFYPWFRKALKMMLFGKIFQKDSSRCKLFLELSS
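Assay system: RD-HGA16 CHO cells with stable hTAAR1 and Gα16 / Reagent: EC80 β-phenethylamine stimulus / Doses: 3 µM, single point / Timing: dye loading 75 min at 37 °C, then 30 min room temperature / Measured by: Fluo-8 intracellular calcium dye fluorescence, real-time kinetic reads / Controls: vehicle wells and EC80 agonist wells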
GPR7 antag: human neuropeptides B/W receptor 1 antagonism. P48145. GPR7-expressing cells, fluorescence antagonist assay. inhibition, % at 4.4 µM. 1.1% of 290,000 active; in the data active = inhibition above about 16%, passing the limit was not always enough;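 also: cells stimulated with the agonist NPW; 0% = agonist with vehicle and 100% = vehicle without agonist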
Target sequence (P48145 whole entry, looked up): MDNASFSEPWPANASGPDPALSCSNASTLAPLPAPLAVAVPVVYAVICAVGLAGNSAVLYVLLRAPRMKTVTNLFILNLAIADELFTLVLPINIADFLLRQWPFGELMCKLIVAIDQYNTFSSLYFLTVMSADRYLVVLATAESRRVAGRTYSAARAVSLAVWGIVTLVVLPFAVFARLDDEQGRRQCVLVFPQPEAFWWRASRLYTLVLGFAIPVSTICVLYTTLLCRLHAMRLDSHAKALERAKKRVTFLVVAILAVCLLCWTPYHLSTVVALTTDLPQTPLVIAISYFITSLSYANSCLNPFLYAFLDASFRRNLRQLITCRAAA
CHO parental Ca: signal in parental CHO cells, OX1R antagonist counter-screen; parental CHO-K1, ATP-induced calcium, Fluo-8 fluorescence; inhibition, % at 5.6 µM; 0.63% of 330,000 active;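 active = inhibition above that plate's mean sample inhibition plus 3 SD, cut at about 26% in these data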;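 also: 0% = ATP-challenged DMSO wells and 100% = DMSO wells without ATP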
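material = parental CHO cells | also added = ATP as calcium-mobilizing challenge | dosing = single point at 5.6 µM | detection = intracellular calcium via Fluo-8 no-wash fluorescent dye | read-out = % inhibition | benchmarks = low control ATP plus DMSO, high control DMSO only | repeats = one well per compound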
OX1R antag-2: OX1R (human) antagonism; AID 485270; OX1R-expressing cells, FRET antagonist read-out; inhibition, % at 6.6 µM; O43613; 1.8% of 330,000 active; in the data active = inhibition mostly above about 38%, no sharp cut-off; inactive = mostly below about 40%;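 also: 0% = agonist challenge alone and 100% = reference antagonist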
TAAR1 agonist: human TAAR1 agonism; CHO RD-HGA16 TAAR1, Fluo-8 calcium fluorescence; vehicle wells 0%, saturating PEA agonist 100%; Q96RJ0; 0.99% of 360,000 active; activation, % at 3 µM;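 active = activation above the mean activation of all test compounds in the run plus 3 SD, cut at about 38% in these data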
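System: CHO-derived RD-HGA16 cells with stable Gα16 and human TAAR1 / Times: 17-24 h plating, Fluo-8 75 min 37 °C, 30 min RT / Technique: calcium-sensitive Fluo-8 signal, excitation 470-495, emission 515-575 nm / Measure: % activation relative to PEA EC100 response / Benchmarks: DMSO and PEA EC100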
OX1R HTRF confirm: OX1R (human) antagonism, HTRF confirmed | OX1R-expressing cells, HTRF antagonist assay | 49% of 1,800 active | shares compounds with OX1R antag-2 | inhibition, % at 6.6 µM | AID 492964; in the data active = inhibition above about 55%;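 also: CHO cells expressing OX1R stimulated with orexin A at about EC80; 0% = agonist challenge alone and 100% = reference antagonist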
CHO-K1 HTRF cnt: counter-screen for OX1R antagonists: effect in parental CHO-K1 cells; shares compounds with OX1R antag-2; HTRF counterscreen; inhibition, % at 6.6 µM; 48% of 1,800 active; AID 493232; in the data active = inhibition above about 17%;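 also: 0% = agonist challenge with vehicle and 100% = vehicle alone without agonist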
* = called active by the depositor; / = no result given.

SMILES	OX1R antag-1	TAAR1 antagonist	GPR7 antag	CHO parental Ca	OX1R antag-2	TAAR1 agonist	OX1R HTRF confirm	CHO-K1 HTRF cnt
O=S(=O)(c1ccc(SCCOc2ccc(Br)cc2)nc1)N1CCCC1	-13	-2	/	-18	-1	11	/	/
COc1cc(CNCCc2ccc(F)cc2)ccc1OCc1ccc(Cl)nc1	-10	-4	15	-12	10	37	/	/
O=c1cc[nH]c2ccc([N+](=O)[O-])cc12	1	-13	3	-13	122*	2	51	61*
COC(=O)[C@]12C[C@H](CC(=O)N3CCOCC3)C(=O)N(Cc3ccccc3)C1=C[C@H](C(C)(C)C)O[C@@H]2C	/	-9	/	/	/	1	/	/
O=C(Nc1ccc2oc(-c3ccccc3)nc2c1)C1CCCO1 (stereo not drawn)	12	9	-5	-10	98*	2	46	11
CC1CCN(S(=O)(=O)CCNC(=O)c2ccccc2)CC1	-12	4	/	-8	89*	2	9	2
CCOC(=O)c1c(=O)n(O)c2ccc(OC)cc2[n+]1[O-]	14	3	-6	4	118*	12	30	62*
N#C/C(=N\Nc1ccc(Cl)cc1)C(=N)N1CCCCC1	-23	4	19	17	77*	6	18	11
COc1ccc(CCN2CCC(CN3C(=S)NC[C@@H]3Cc3ccccc3)CC2)cc1OC	/	-2	/	/	/	1	/	/
S=C(Nc1ccccc1)Nc1ccc(OCc2ccc(Cl)cc2Cl)cc1	-10	-8	-8	-1	13	6	/	/
COc1cc(/C=c2\sc3n(c2=O)CCCN=3)ccc1O	-23	-3	-4	5	68	8	/	/
CN1CCN(c2nc(-c3ccncc3)nc3ccccc23)CC1	-12	0	-8	4	23	6	/	/
Cc1ccc(NC(=O)CCCCCC2NC(=O)NC2C)cc1 (stereo not drawn)	-4	/	10	3	8	/	/	/
CCOC(=O)c1cc2c(=O)n3ccccc3nc2n(CCCOC)c1=NC(=O)C(C)(C)C	-41	-4	3	-21	84*	0	21	27*
CCN(CC)CCN(C(=O)CCS(=O)(=O)c1ccccc1)c1nc2c(C)cc(C)cc2s1	-14	1	21	-23	6	7	/	/
O=C(c1ccc(C(F)(F)F)cc1)N1CCC(=O)N(C(COCc2ccc(Cl)cc2)Cc2ccccc2)CC1 (stereo not drawn)	-41	26	5	-25	37	7	/	/
O=C1OCc2cccc([N+](=O)[O-])c21	5	-4	-5	3	79*	1	31	33*
CCOc1cc(/C=C(/C#N)c2nc3ccccc3[nH]2)ccc1OCc1ccc(C(=O)O)o1	-11	-18	-1	-3	4	0	/	/
CC(=O)Nc1c2c3c(cccc3n(C)c1=O)C(=O)c1ccccc1-2	-15	-18	-1	-4	154*	5	43	65*
COc1ccccc1N1CCN(C(=O)CCn2c(=O)[nH]c3ccccc3c2=O)CC1	-30	7	5	-10	11	3	/	/
O=C(NCCO)c1ccc2c(c1)S(=O)(=O)c1ccccc1C2=O	3	19	1	-1	108*	7	65*	67*
C=C(C)CN1CCN(c2ccc(N3C(=O)CCCC3=O)cc2[N+](=O)[O-])CC1	-16	-1	14	1	16	0	/	/
c1ccc(COc2ccc(-c3sc(Nc4ccccc4)n[n+]3-c3ccccc3)cc2)cc1	-6	/	9	0	26	/	/	/
O=C1C(Cl)=C(NCc2cccnc2)C(=O)c2ccccc21	-2	-4	14	-5	84*	1	66*	98*
C=CCOn1c(=O)c(-c2ccc(OC)cc2)[n+]([O-])c2ccccc21	-2	4	-4	-1	98*	0	33	48*
SMILES	OX1R antag-1	TAAR1 antagonist	GPR7 antag	CHO parental Ca	OX1R antag-2	TAAR1 agonist	OX1R HTRF confirm	CHO-K1 HTRF cnt
N#Cc1ncc(-c2ccc3c(c2)OCCOCCOCCOCCO3)nc1C#N	-5	15	-1	-8	117*	0	55*	54*
CCCNC(=O)C(NS(=O)(=O)c1cccc2nsnc12)c1ccccc1 (stereo not drawn)	-31	-26	-1	-20	98*	2	64*	36*
O=C1c2cccc3cc([N+](=O)[O-])cc(c23)C(=O)N1/N=C/c1ccc(O)cc1O	-16	-2	-7	-3	181*	0	74*	108*
COc1cccc(N(C(=O)CCl)C(C(=O)NCCc2ccccc2)c2cccs2)c1 (stereo not drawn)	-15	0	-5	-9	8	34	/	/
COc1ccc(C(=O)O)cc1NS(=O)(=O)c1cccc2nsnc12	-9	-16	0	-15	116*	14	42	30*
CCc1ccc(NC(=O)CCn2ccnc2C)cc1	-12	10	-6	2	7	2	/	/
CC(=O)c1sc(N/N=C\c2c(O)ccc3ccccc23)nc1C	-2	10	/	2	85*	8	58*	7
CCCCOCCCNC(=O)C[C@@H]1C[C@@]2(C(=O)OCC)CCCC=C2N(CCc2ccc(OC)c(OC)c2)C1=O	/	-19	/	/	/	-1	/	/
O=C(NCc1ccco1)C(NS(=O)(=O)c1cccc2nsnc12)c1ccccc1 (stereo not drawn)	-28	2	-4	-29	92*	3	61*	28*
O=C(CN1CCOCC1)Nc1cc([N+](=O)[O-])ccc1Cl	-5	-15	-10	-4	79*	10	31	35*
COCCNCC(=O)Nc1ccc(C)c(S(=O)(=O)N2CCCCC2)c1	-37	8	0	-17	100*	2	17	6
COc1c(C)cc(C(=O)C2CCCN(C(=O)c3cccc(-n4cccn4)c3)C2)cc1C (stereo not drawn)	-8	1	-22	-9	89*	-1	81*	3
O=C1NC(Cc2ccc(O)cc2)c2nc3ccccc3c(=O)n2-c2cc(Cl)ccc21 (stereo not drawn)	-5	5	/	-9	1	10	/	/
COc1ccc2[nH]c3c(N4CC(C)OC(C)C4)ncnc3c2c1 (stereo not drawn)	-16	9	-14	-10	14	4	/	/
O=C(CSc1nnc2c(n1)[nH]c1ccccc12)Nc1ccc(N2CCOCC2)cc1	-16	14	15	-18	9	-2	/	/
Cc1ccccc1OCCn1cc(/C(N)=N/O)c2ccccc21	-15	2	13	6	23	8	/	/
Cc1ccc2nc3c(cc(C(=O)NCCc4ccccc4)c(=N)n3CCCN3CCOCC3)c(=O)n2c1	-13	1	0	5	115*	2	68*	69*
O=C(NCCc1ccccc1)[C@@H]1CC=C[C@@H]2CCN(Cc3ccc(Cl)c(Cl)c3)C(=O)[C@@H]21	17	17	/	-29	82*	32	66*	5
COc1cccc(CNc2nc3cc(-c4ccsc4)sc3c(=O)n2C)c1OC	/	34	/	/	/	7	/	/

Screens: PubChem BioAssay, The Scripps Research Institute Molecular Screening Center
